Drawing on ChEMBL document CHEMBL1124018, “Synthesis and pharmacological properties of "soft drug" derivatives related to perhexiline” (J Med Chem, 1988), this text covers pA2 for 28 molecules.

The test addresses T1, Adrenergic receptor alpha-1 (Rattus norvegicus, UniProt P15823+P23944+P43140).
T1 sequence (P15823 whole entry): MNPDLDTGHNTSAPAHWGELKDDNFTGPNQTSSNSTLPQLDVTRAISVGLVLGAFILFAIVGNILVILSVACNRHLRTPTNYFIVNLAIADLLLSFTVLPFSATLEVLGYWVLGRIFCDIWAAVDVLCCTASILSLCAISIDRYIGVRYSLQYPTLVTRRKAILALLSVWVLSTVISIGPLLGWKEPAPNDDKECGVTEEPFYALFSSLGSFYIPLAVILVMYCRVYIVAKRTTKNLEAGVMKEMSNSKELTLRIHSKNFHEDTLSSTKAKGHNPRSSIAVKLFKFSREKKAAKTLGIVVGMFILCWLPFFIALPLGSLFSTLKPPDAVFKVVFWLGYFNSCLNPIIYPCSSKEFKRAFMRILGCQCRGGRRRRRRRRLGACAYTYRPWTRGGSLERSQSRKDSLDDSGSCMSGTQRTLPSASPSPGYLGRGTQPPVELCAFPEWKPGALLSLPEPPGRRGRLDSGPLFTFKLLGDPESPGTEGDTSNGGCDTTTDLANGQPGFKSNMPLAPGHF
T1 sequence (P23944 whole entry): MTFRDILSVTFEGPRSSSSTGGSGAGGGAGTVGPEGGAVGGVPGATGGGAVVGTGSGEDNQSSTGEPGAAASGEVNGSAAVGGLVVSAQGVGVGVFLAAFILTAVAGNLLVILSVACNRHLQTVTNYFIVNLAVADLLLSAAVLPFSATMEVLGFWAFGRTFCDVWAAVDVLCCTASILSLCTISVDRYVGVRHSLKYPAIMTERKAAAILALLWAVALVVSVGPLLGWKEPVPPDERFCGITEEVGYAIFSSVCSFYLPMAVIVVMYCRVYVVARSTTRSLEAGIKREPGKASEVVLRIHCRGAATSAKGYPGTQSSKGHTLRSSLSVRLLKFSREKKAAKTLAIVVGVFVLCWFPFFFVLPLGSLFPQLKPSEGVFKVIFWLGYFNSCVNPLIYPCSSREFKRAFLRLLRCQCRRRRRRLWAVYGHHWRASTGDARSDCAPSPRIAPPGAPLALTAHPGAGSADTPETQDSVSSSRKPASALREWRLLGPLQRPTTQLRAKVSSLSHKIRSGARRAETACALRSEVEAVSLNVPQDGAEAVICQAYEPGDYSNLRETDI
T1 sequence (P43140 whole entry): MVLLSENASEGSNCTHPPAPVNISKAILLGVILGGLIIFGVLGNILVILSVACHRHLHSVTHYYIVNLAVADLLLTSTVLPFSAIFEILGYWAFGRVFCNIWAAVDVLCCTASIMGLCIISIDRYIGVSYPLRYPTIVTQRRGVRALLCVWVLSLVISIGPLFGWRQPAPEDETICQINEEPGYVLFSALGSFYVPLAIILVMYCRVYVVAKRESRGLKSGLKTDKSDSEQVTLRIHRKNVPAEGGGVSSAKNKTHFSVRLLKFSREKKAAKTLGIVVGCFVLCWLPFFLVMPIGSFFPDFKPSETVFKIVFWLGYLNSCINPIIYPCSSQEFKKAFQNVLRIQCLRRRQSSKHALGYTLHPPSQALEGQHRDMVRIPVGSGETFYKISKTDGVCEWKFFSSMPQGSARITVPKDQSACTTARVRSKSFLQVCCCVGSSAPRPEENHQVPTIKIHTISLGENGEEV
Nature of the test: Alpha adrenergic receptor activity in rat aorta. The class given is tissue-based. The method, boiled down:
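Rat aortic strips held at 2 g resting tension, stabilized about 1 h. Propranolol 10^-6 M for 30 min to block β-receptors. Isometric contraction recorded. Tissues primed with an agonist level giving 70-80% of maximal response, then washed every 15 min for 60 min. Two cumulative norepinephrine curves (10^-10–10^-7 M), with ascorbic acid 1.13 × 10^-5 M present, run before and after 30 min antagonist preincubation. One antagonist concentration per preparation. Reported as pA2.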

The pA2 is the negative logarithm of the molar antagonist concentration that doubles the agonist concentration needed for the same response. A low value points to a weaker antagonist. Molecule `O=C(Cc1ncc[nH]1)NC(c1ccccc1)C1CCCCC1.O=C(O)C(=O)O` (stereo not drawn) came in with a pA2 of 5.9.

In turn, `NCC(=O)NC(c1ccccc1)C1CCCCC1.O=C(O)/C=C\C(=O)O` (stereo not drawn) returned a pA2 of 4.5. The same measure for `O=C(NCCC1=NCCN1)C(c1ccccc1)C1CCCCC1.O=C(O)C(=O)O` (stereo not drawn): 5.7; for `O=C(CNC1CCCCC1)NC(c1ccccc1)C1CCCCC1` (stereo not drawn): 6.5. The molecule `O=C(NCc1ncc[nH]1)C(c1ccccc1)C1CCCCC1.O=C(O)C(=O)O` (stereo not drawn) yielded a pA2 of 5.2. The same measure for `O=C(CCc1ncc[nH]1)NC(c1ccccc1)C1CCCCC1.O=C(O)C(=O)O` (stereo not drawn): 4.2.

With `CN(C(=O)CNC1CCCCC1)C(c1ccccc1)C1CCCCC1.O=C(O)/C=C\C(=O)O` (stereo not drawn), the pA2 is 5.3.

`O=C(NCc1c[nH]cn1)C(c1ccccc1)C1CCCCC1.O=C(O)/C=C\C(=O)O` (stereo not drawn) came in with a pA2 of 4.1. Turning to `O=C(NCCc1ncc[nH]1)C(c1ccccc1)C1CCCCC1.O=C(O)C(=O)O` (stereo not drawn), the pA2 is 5.4. The molecule `CCN(CC)CCNC(=O)C(c1ccccc1)C1CCCCC1.Cl` (stereo not drawn) came in with a pA2 of 5.4. `O=C(CNCC1COc2ccccc2O1)NC(c1ccccc1)C1CCCCC1.O=C(O)/C=C\C(=O)O` (stereo not drawn) gave a pA2 of 6. The result for `O=C(NCCNC1CCCCC1)C(c1ccccc1)C1CCCCC1` (stereo not drawn) reads 6.6.

In the case of `O=C(NCCN1CCOCC1)C(c1ccccc1)C1CCCCC1.O=C(O)C(=O)O` (stereo not drawn), the pA2 was determined as 4.5. The same measure for `COc1ccc(CCN(C)CC(=O)NC(c2ccccc2)C2CCCCC2)cc1OC.O=C(O)C(=O)O` (stereo not drawn): 6.5; for `C1CCC(C(CC2CCCCN2)C2CCCCC2)CC1` (stereo not drawn) [PERHEXILINE]: 6.7; for `O=C(NCCN1CCCCC1)C(c1ccccc1)C1CCCCC1.O=C(O)C(=O)O` (stereo not drawn): 6. Molecule `O=C(Cc1c[nH]cn1)NC(c1ccccc1)C1CCCCC1.O=C(O)/C=C\C(=O)O` (stereo not drawn) gave a pA2 of 5.3.

`Cl.O=C(NCC1=NCCN1)C(c1ccccc1)C1CCCCC1` (stereo not drawn) gave a pA2 of 6.1. The same measure for `CCN(CC)CC(=O)NC(c1ccccc1)C1CCCCC1` (stereo not drawn): 6.

On to `O=C(CCNC1CCCCC1)NC(c1ccccc1)C1CCCCC1` (stereo not drawn), for which the pA2 was found to be 6.1. `O=C(CC1=NCCN1)NC(c1ccccc1)C1CCCCC1.O=C(O)C(=O)O` (stereo not drawn): the pA2 stood at 5.8.

The molecule `CN(CC(=O)NC(c1ccccc1)C1CCCCC1)C1CCCCC1.O=C(O)/C=C\C(=O)O` (stereo not drawn) yielded a pA2 of 6.7. `COc1ccccc1N1CCN(CCC(=O)NC(c2ccccc2)C2CCCCC2)CC1.O=C(O)/C=C\C(=O)O` (stereo not drawn) showed a pA2 of 6. As to `CN(CC(=O)NC(c1ccccc1)C1CCCCC1)CC1COc2ccccc2O1.O=C(O)C(=O)O` (stereo not drawn), the pA2 is reported as 6.15. The result for `O=C(CCC1=NCCN1)NC(c1ccccc1)C1CCCCC1.O=C(O)C(=O)O` (stereo not drawn) reads 5.4. In turn, `Cl.O=C(NC1CCCCN1)C(c1ccccc1)C1CCCCC1` (stereo not drawn) displayed a pA2 of 5.5. Regarding `O=C(CCCNC1CCCCC1)NC(c1ccccc1)C1CCCCC1` (stereo not drawn), the pA2 was 5.8. The same measure for `CN(CC(=O)N(C)C(c1ccccc1)C1CCCCC1)C1CCCCC1.O=C(O)/C=C\C(=O)O` (stereo not drawn): 4.5.
